Among the data in ChEMBL document CHEMBL1138318, “Synthesis and evaluation of the antiproliferative activities of derivatives of carboxyalkyl isoflavones linked to N-t-Boc-hexylenediamine” (J Med Chem, 2007) are Ratio values, retold here.

Data set [1] is described as follows: Inhibition of DNA synthesis in human H295R cells assessed as ratio of treated to untreated control at 30 nM after 48 hrs by [3H]thymidine incorporation assay. The data set is classed as functional. In short, it runs like this: (§1)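 Single-concentration screen by [3H]-thymidine incorporation into DNA. Test compounds were used at 0.3 µM in C4–2B cells and at 3 µM in 320DM, MLS, A2780, H295R and VSMC cells. Estradiol 17β was used at 30 nM throughout. Values are experimental/control DNA-synthesis ratios, given as means ± SD of 8–16 incubates from 2–4 experiments.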
Background: Dividing cells build labelled thymidine or BrdU into new DNA.

For data set [2], the system named is LNCaP C4-2B. Description: Inhibition of DNA synthesis in human C4-2B cells assessed as ratio of treated to untreated control at 30 nM after 48 hrs by [3H]thymidine incorporation assay. The data set is classed as functional. In short, it runs like this:
as §1

A short description of data set [3]: Inhibition of DNA synthesis in human VSMC cells assessed as ratio of treated to untreated control at 30 nM after 48 hrs by [3H]thymidine incorporation assay. The data set is classed as cell-based. The note with it: 0.03 µM. In a few lines: as §1
Data set [4] is described as follows: Stimulation of DNA synthesis in human MLS cells assessed as ratio of treated to untreated control at 300 nM after 48 hrs by [3H]thymidine incorporation assay. In kind it is functional. In a few lines: (§2)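 Estradiol-driven proliferation in MLS and 320DM cells, measured by [3H]-thymidine incorporation. Cells were exposed to estradiol at 30 or 300 nM, alone or with compound (0.3 µM) or ICI 182780 (1.1 µM). Values are E/C ratios versus untreated control, given as means ± SD of 8–16 incubates from 2–4 experiments.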

Data set [5] is described as follows: Inhibition of DNA synthesis in human 320DM cells assessed as ratio of treated to untreated control at 30 nM after 48 hrs by [3H]thymidine incorporation assay. In kind it is functional. In a few lines:
as §1

Data set [6] in a line: Inhibition of DNA synthesis in human MLS cells assessed as ratio of treated to untreated control at 30 nM after 48 hrs by [3H]thymidine incorporation assay. In kind it is functional. In a few lines:
as §1

In data set [7] the test system is A2780. The data set can be described thus: Inhibition of DNA synthesis in human A2780 cells assessed as ratio of treated to untreated control at 30 nM after 48 hrs by [3H]thymidine incorporation assay. In kind it is functional. In short, it runs like this: as §1
Data set [8] is described as follows: Stimulation of DNA synthesis in human 320DM cells assessed as ratio of treated to untreated control at 300 nM after 48 hrs by [3H]thymidine incorporation assay. In kind it is functional. In short, it runs like this:
as §2

The test system of data set [9] is A2780. Description: Inhibition of DNA synthesis in human A2780 cells assessed as ratio of treated to untreated control at 3 uM after 48 hrs by [3H]thymidine incorporation assay. In kind it is functional. In a few lines: as §1
Data set [10] is described as follows: Inhibition of DNA synthesis in human 320DM cells assessed as ratio of treated to untreated control at 3 uM after 48 hrs by [3H]thymidine incorporation assay. In kind it is functional. In a few lines: as §1
A short description of data set [11]: Inhibition of DNA synthesis in human MLS cells assessed as ratio of treated to untreated control at 3 uM after 48 hrs by [3H]thymidine incorporation assay. The data set is classed as functional. In short, it runs like this:
as §1

Data set [12] is described as follows: Inhibition of DNA synthesis in human H295R cells assessed as ratio of treated to untreated control at 3 uM after 48 hrs by [3H]thymidine incorporation assay. The data set is classed as functional. In short, it runs like this: as §1
Data set [13] deals with LNCaP C4-2B. The data set can be described thus: Inhibition of DNA synthesis in human C4-2B cells assessed as ratio of treated to untreated control at 0.3 uM after 48 hrs by [3H]thymidine incorporation assay. In kind it is functional. In a few lines:
as §1

The nature of data set [14]: Inhibition of DNA synthesis in human VSMC cells assessed as ratio of treated to untreated control at 3 uM after 48 hrs by [3H]thymidine incorporation assay.
A short description of data set [15]: Inhibition of DNA synthesis in human MLS cells assessed as ratio of treated to untreated control at 1.1 uM after 48 hrs by [3H]thymidine incorporation assay. In kind it is functional. In short, it runs like this: (§3)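 [3H]-thymidine incorporation into DNA in human MLS ovarian or 320DM colon cancer cells; antagonist tested at 1.1 µM alone or with estradiol at 30 nM or 300 nM. Reported as ratio of experimental to control (E/C) DNA synthesis, means ± SD of 8–16 incubates from 2–4 experiments; significance flagged at p < 0.05 and p < 0.01.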

A short description of data set [16]: Inhibition of DNA synthesis in human 320DM cells assessed as ratio of treated to untreated control at 1.1 uM after 48 hrs by [3H]thymidine incorporation assay. In kind it is functional. In a few lines:
as §3

The nature of data set [17]: Inhibition of 30 nM estradiol induced stimulation of DNA synthesis in human MLS cells assessed as ratio of treated to untreated control at 1.1 uM after 48 hrs by [3H]thymidine incorporation assay. In kind it is functional. In short, it runs like this:
as §3

The nature of data set [18]: Inhibition of 30 nM estradiol induced stimulation of DNA synthesis in human 320DM cells assessed as ratio of treated to untreated control at 1.1 uM after 48 hrs by [3H]thymidine incorporation assay. The data set is classed as functional. In short, it runs like this:
as §3

A short description of data set [19]: Inhibition of 300 nM estradiol induced stimulation of DNA synthesis in human MLS cells assessed as ratio of treated to untreated control at 1.1 uM after 48 hrs by [3H]thymidine incorporation assay. The data set is classed as functional. In short, it runs like this: as §3
A short description of data set [20]: Inhibition of 300 nM estradiol induced stimulation of DNA synthesis in human 320DM cells assessed as ratio of treated to untreated control at 1.1 uM after 48 hrs by [3H]thymidine incorporation assay. In kind it is functional. In short, it runs like this:
as §3

In the case of `C[C@]12CC[C@@H]3c4ccc(O)cc4CC[C@H]3[C@@H]1CC[C@@H]2O` [ESTRADIOL], the Ratio in [1] was 2.1; in data set [2] it was 2.1; in [3], 0.55; in [4] it was 1.7; in data set [5] it was 2.06; in [6], 2.35. The results for the Ratio in [7] and in data set [8] were 1.42 and 1.87, respectively.

Turning to `COc1ccc(-c2c(CCCC(=O)NCCCCCCNC(=O)OC(C)(C)C)oc3cc(O)cc(O)c3c2=O)cc1`, the Ratio in data set [9] stood at 0.64; in data set [10], 0.22; in data set [11] it was 0.05; in data set [12], 0.55; in data set [13], 0.41; in data set [14], 0.74.

As for `CC(C)(C)OC(=O)NCCCCCCNC(=O)CCCc1oc2cc(O)cc(O)c2c(=O)c1-c1ccc(O)cc1`, the Ratio worked out at 1.12 in data set [9]; 0.2 in data set [10]; 0.6 in data set [12]; 0.75 in data set [13]; 0.78 in data set [14].

Regarding `C[C@]12CC[C@@H]3c4ccc(O)cc4C[C@@H](CCCCCCCCC[S+]([O-])CCCC(F)(F)C(F)(F)F)[C@H]3[C@@H]1CC[C@@H]2O` (stereo not given in full) [FULVESTRANT], the Ratio in data set [15] is 0.52; in data set [16], 0.63; in data set [17] it was 0.53; in [18], 0.63; in data set [19], 0.95; in [20] it was 0.92.
